According to ChEMBL document CHEMBL3864121, “Development of ebsulfur analogues as potent antibacterials against methicillin-resistant Staphylococcus aureus” (Bioorg Med Chem, 2016):
≈ marks a conversion by molar mass, not a printed value.

Key:
Assay type in all cases: functional
Staphylococcus aureus [1] = test: Antibacterial activity against methicillin-resistant Staphylococcus aureus USA200 measured after overnight incubation by broth double-dilution method
In short: (§1)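 MIC by broth double-dilution in liquid Mueller-Hinton medium. Values are reported in µg/mL.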

Enterococcus faecalis [2] = test: Antibacterial activity against Enterococcus faecalis ATCC 49533 measured after overnight incubation by broth double-dilution method
In short: (§2)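 MIC by broth double-dilution in Mueller-Hinton medium. Re-testing at the time-kill inoculum used 1×10^6 CFU/mL.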

Staphylococcus aureus [3] = test: Antibacterial activity against methicillin-resistant Staphylococcus aureus S14 measured after overnight incubation by broth double-dilution method; in short: as §1
Staphylococcus aureus [4] = test: Antibacterial activity against methicillin-resistant Staphylococcus aureus NRS4 measured after overnight incubation by broth double-dilution method; in short: as §1
Staphylococcus aureus [5] = test: Antibacterial activity against methicillin-resistant Staphylococcus aureus G6 measured after overnight incubation by broth double-dilution method; in short: as §1
Enterococcus faecalis [6] = test: Antibacterial activity against Enterococcus faecalis ATCC 29212 measured after overnight incubation by broth double-dilution method; in short: as §2
Staphylococcus aureus [7] = test: Antibacterial activity against methicillin-resistant Staphylococcus aureus C19 measured after overnight incubation by broth double-dilution method; in short: as §1
Staphylococcus aureus [8] = test: Antibacterial activity against methicillin-resistant Staphylococcus aureus S17 measured after overnight incubation by broth double-dilution method; in short: as §1
Staphylococcus aureus [9] = test: Antibacterial activity against methicillin-resistant Staphylococcus aureus USA600 measured after overnight incubation by broth double-dilution method; in short: as §1
Staphylococcus aureus [10] = test: Antibacterial activity against methicillin-resistant Staphylococcus aureus C7 measured after overnight incubation by broth double-dilution method; in short: as §1
Staphylococcus aureus [11] = test: Antibacterial activity against methicillin-resistant Staphylococcus aureus S24 measured after overnight incubation by broth double-dilution method; in short: as §1
Staphylococcus aureus [12] = test: Antibacterial activity against methicillin-resistant Staphylococcus aureus G14 measured after overnight incubation by broth double-dilution method; in short: as §1
Staphylococcus aureus [13] = test: Antibacterial activity against methicillin-sensitive Staphylococcus aureus ATCC 25923 measured after overnight incubation by broth double-dilution method; in short: as §1
Staphylococcus aureus [14] = test: Antibacterial activity against methicillin-resistant Staphylococcus aureus USA300 measured after overnight incubation by broth double-dilution method; in short: as §1
Staphylococcus aureus [15] = test: Antibacterial activity against methicillin-resistant Staphylococcus aureus C1 measured after overnight incubation by broth double-dilution method; in short: as §1
Staphylococcus aureus [16] = test: Antibacterial activity against methicillin-resistant Staphylococcus aureus NRS77 measured after overnight incubation by broth double-dilution method; in short: as §1
Staphylococcus aureus [17] = test: Antibacterial activity against methicillin-resistant Staphylococcus aureus 1 measured after overnight incubation by broth double-dilution method; in short: as §1
Staphylococcus aureus [18] = test: Antibacterial activity against methicillin-resistant Staphylococcus aureus BRS3 measured after overnight incubation by broth double-dilution method; in short: as §1
Staphylococcus aureus [19] = test: Antibacterial activity against methicillin-resistant Staphylococcus aureus C2 measured after overnight incubation by broth double-dilution method; in short: as §1
Staphylococcus aureus [20] = test: Antibacterial activity against methicillin-sensitive Staphylococcus aureus ATCC 6538 measured after overnight incubation by broth double-dilution method; in short: as §1
[21] = test system: Mycolicibacterium smegmatis; test: Antibacterial activity against Mycobacterium smegmatis MC2-155 measured after overnight incubation by broth double-dilution method; conditions: str. MC2 155; in short: as §1
Staphylococcus aureus [22] = test: Antibacterial activity against methicillin-resistant Staphylococcus aureus USA100 measured after overnight incubation by broth double-dilution method; in short: as §1
Staphylococcus aureus [23] = test: Antibacterial activity against methicillin-resistant Staphylococcus aureus C16 measured after overnight incubation by broth double-dilution method; in short: as §1
Staphylococcus aureus [24] = test: Antibacterial activity against methicillin-resistant Staphylococcus aureus 2 measured after overnight incubation by broth double-dilution method; in short: as §1
Staphylococcus aureus [25] = test: Antibacterial activity against methicillin-resistant Staphylococcus aureus G1 measured after overnight incubation by broth double-dilution method; in short: as §1
Staphylococcus aureus [26] = test: Antibacterial activity against methicillin-resistant Staphylococcus aureus G12 measured after overnight incubation by broth double-dilution method; in short: as §1
Staphylococcus aureus [27] = test: Antibacterial activity against methicillin-resistant Staphylococcus aureus C14 measured after overnight incubation by broth double-dilution method; in short: as §1
Enterococcus faecium = test: Antibacterial activity against Enterococcus faecium BM4105-RF measured after overnight incubation by broth double-dilution method; in short: as §1
Enterococcus = test: Antibacterial activity against Vancomycin-resistant Enterococcus measured after overnight incubation by broth double-dilution method; in short: as §1
[28] = test system: Staphylococcus epidermidis; test: Antibacterial activity against Staphylococcus epidermidis ATCC 35984 measured after overnight incubation by broth double-dilution method; conditions: RP62A; in short: as §2
Staphylococcus aureus [29] = test: Antibacterial activity against methicillin-resistant Staphylococcus aureus ATCC 33591 measured after overnight incubation by broth double-dilution method; in short: as §1
Listeria monocytogenes = test: Antibacterial activity against Listeria monocytogenes ATCC 19115 measured after overnight incubation by broth double-dilution method; in short: as §2
Staphylococcus aureus [30] = test: Antibacterial activity against methicillin-resistant Staphylococcus aureus S22 measured after overnight incubation by broth double-dilution method; in short: as §1
Staphylococcus aureus [31] = test: Antibacterial activity against methicillin-resistant Staphylococcus aureus NRS51 measured after overnight incubation by broth double-dilution method; in short: as §1
Staphylococcus aureus [32] = test: Antibacterial activity against methicillin-sensitive Staphylococcus aureus ATCC 29213 measured after overnight incubation by broth double-dilution method; in short: as §1

Structure (SMILES)	MIC (Staphylococcus aureus [1]) [µg/mL]	MIC (Enterococcus faecalis [2]) [µg/mL]	MIC (Staphylococcus aureus [3]) [µg/mL]	MIC (Staphylococcus aureus [4]) [µg/mL]	MIC (Staphylococcus aureus [5]) [µg/mL]	MIC (Enterococcus faecalis [6]) [µg/mL]	MIC (Staphylococcus aureus [7]) [µg/mL]	MIC (Staphylococcus aureus [8]) [µg/mL]	MIC (Staphylococcus aureus [9]) [µg/mL]	MIC (Staphylococcus aureus [10]) [µg/mL]	MIC (Staphylococcus aureus [11]) [µg/mL]	MIC (Staphylococcus aureus [12]) [µg/mL]	MIC (Staphylococcus aureus [13]) [µg/mL]	MIC (Staphylococcus aureus [14]) [µg/mL]	MIC (Staphylococcus aureus [15]) [µg/mL]	MIC (Staphylococcus aureus [16]) [µg/mL]	MIC (Staphylococcus aureus [17]) [µg/mL]	MIC (Staphylococcus aureus [18]) [µg/mL]	MIC (Staphylococcus aureus [19]) [µg/mL]	MIC (Staphylococcus aureus [20]) [µg/mL]	further results
O=c1c2ccccc2sn1C1CCCCCCC1	7.8 (≈ 29.8 µM)	15.6 (≈ 59.7 µM)	1 (≈ 3.83 µM)	0.5 (≈ 1.91 µM)	2 (≈ 7.65 µM)	15.6 (≈ 59.7 µM)	2 (≈ 7.65 µM)	2 (≈ 7.65 µM)	7.8 (≈ 29.8 µM)	3.9 (≈ 14.9 µM)	3.9 (≈ 14.9 µM)	3.9 (≈ 14.9 µM)	> 125	7.8 (≈ 29.8 µM)	3.9 (≈ 14.9 µM)	2 (≈ 7.65 µM)	3.9 (≈ 14.9 µM)	3.9 (≈ 14.9 µM)	3.9 (≈ 14.9 µM)	2 (≈ 7.65 µM)	MIC [21]: 3.9 µg/mL (≈ 14.9 µM); MIC (Staphylococcus aureus [22]): 7.8 µg/mL (≈ 29.8 µM); MIC (Staphylococcus aureus [23]): 3.9 µg/mL (≈ 14.9 µM); MIC (Staphylococcus aureus [24]): 3.9 µg/mL (≈ 14.9 µM); MIC (Staphylococcus aureus [25]): 1 µg/mL (≈ 3.83 µM); MIC (Staphylococcus aureus [26]): 2 µg/mL (≈ 7.65 µM); MIC (Staphylococcus aureus [27]): 2 µg/mL (≈ 7.65 µM); MIC (Enterococcus faecium): 15.6 µg/mL (≈ 59.7 µM); MIC (Enterococcus): 1 µg/mL (≈ 3.83 µM); MIC [28]: 3.9 µg/mL (≈ 14.9 µM); MIC (Staphylococcus aureus [29]): > 125 µg/mL; MIC (Listeria monocytogenes): > 125 µg/mL; MIC (Staphylococcus aureus [30]): 7.8 µg/mL (≈ 29.8 µM); MIC (Staphylococcus aureus [31]): 2 µg/mL (≈ 7.65 µM); MIC (Staphylococcus aureus [32]): 2 µg/mL (≈ 7.65 µM)
O=c1c2ccccc2sn1C1CCCCC1	7.8 (≈ 33.4 µM)	> 125	0.5 (≈ 2.14 µM)	3.9 (≈ 16.7 µM)	3.9 (≈ 16.7 µM)	> 125	3.9 (≈ 16.7 µM)	7.8 (≈ 33.4 µM)	7.8 (≈ 33.4 µM)	3.9 (≈ 16.7 µM)	3.9 (≈ 16.7 µM)	3.9 (≈ 16.7 µM)	3.9 (≈ 16.7 µM)	7.8 (≈ 33.4 µM)	2 (≈ 8.57 µM)	3.9 (≈ 16.7 µM)	2 (≈ 8.57 µM)	7.8 (≈ 33.4 µM)	3.9 (≈ 16.7 µM)	7.8 (≈ 33.4 µM)	MIC [21]: 2 µg/mL (≈ 8.57 µM); MIC (Staphylococcus aureus [22]): 7.8 µg/mL (≈ 33.4 µM); MIC (Staphylococcus aureus [23]): 3.9 µg/mL (≈ 16.7 µM); MIC (Staphylococcus aureus [24]): 3.9 µg/mL (≈ 16.7 µM); MIC (Staphylococcus aureus [25]): 2 µg/mL (≈ 8.57 µM); MIC (Staphylococcus aureus [26]): 3.9 µg/mL (≈ 16.7 µM); MIC (Staphylococcus aureus [27]): 2 µg/mL (≈ 8.57 µM); MIC (Enterococcus faecium): > 125 µg/mL; MIC (Enterococcus): 2 µg/mL (≈ 8.57 µM); MIC [28]: 2 µg/mL (≈ 8.57 µM); MIC (Staphylococcus aureus [29]): 2 µg/mL (≈ 8.57 µM); MIC (Listeria monocytogenes): 3.9 µg/mL (≈ 16.7 µM); MIC (Staphylococcus aureus [30]): 7.8 µg/mL (≈ 33.4 µM); MIC (Staphylococcus aureus [31]): 3.9 µg/mL (≈ 16.7 µM); MIC (Staphylococcus aureus [32]): 3.8 µg/mL (≈ 16.3 µM)
O=c1c2ccccc2[s+]([O-])n1C1CCCCCCC1 (stereo not given)	> 125	> 125	> 125	> 125	> 125	> 125	> 125	> 125	> 125	> 125	125 (≈ 451 µM)	> 125	> 125	> 125	> 125	> 125	> 125	> 125	> 125	> 125	MIC [21]: > 125 µg/mL; MIC (Staphylococcus aureus [22]): > 125 µg/mL; MIC (Staphylococcus aureus [23]): > 125 µg/mL; MIC (Staphylococcus aureus [24]): > 125 µg/mL; MIC (Staphylococcus aureus [25]): > 125 µg/mL; MIC (Staphylococcus aureus [26]): > 125 µg/mL; MIC (Staphylococcus aureus [27]): > 125 µg/mL; MIC (Enterococcus faecium): > 125 µg/mL; MIC (Enterococcus): > 125 µg/mL; MIC [28]: > 125 µg/mL; MIC (Staphylococcus aureus [29]): > 125 µg/mL; MIC (Listeria monocytogenes): > 125 µg/mL; MIC (Staphylococcus aureus [30]): > 125 µg/mL; MIC (Staphylococcus aureus [31]): > 125 µg/mL; MIC (Staphylococcus aureus [32]): > 125 µg/mL
CC(C)CCn1sc2ccccc2c1=O	7.8 (≈ 35.2 µM)	15.6 (≈ 70.5 µM)	1 (≈ 4.52 µM)	3.9 (≈ 17.6 µM)	3.9 (≈ 17.6 µM)	7.8 (≈ 35.2 µM)	3.9 (≈ 17.6 µM)	3.9 (≈ 17.6 µM)	7.8 (≈ 35.2 µM)	3.9 (≈ 17.6 µM)	3.9 (≈ 17.6 µM)	7.8 (≈ 35.2 µM)	> 125	7.8 (≈ 35.2 µM)	3.9 (≈ 17.6 µM)	3.9 (≈ 17.6 µM)	3.9 (≈ 17.6 µM)	3.9 (≈ 17.6 µM)	3.9 (≈ 17.6 µM)	3.9 (≈ 17.6 µM)	MIC [21]: 3.9 µg/mL (≈ 17.6 µM); MIC (Staphylococcus aureus [22]): 7.8 µg/mL (≈ 35.2 µM); MIC (Staphylococcus aureus [23]): 7.8 µg/mL (≈ 35.2 µM); MIC (Staphylococcus aureus [24]): 7.8 µg/mL (≈ 35.2 µM); MIC (Staphylococcus aureus [25]): 2 µg/mL (≈ 9.04 µM); MIC (Staphylococcus aureus [26]): 3.9 µg/mL (≈ 17.6 µM); MIC (Staphylococcus aureus [27]): 3.9 µg/mL (≈ 17.6 µM); MIC (Enterococcus faecium): 7.8 µg/mL (≈ 35.2 µM); MIC (Enterococcus): 2 µg/mL (≈ 9.04 µM); MIC [28]: 3.9 µg/mL (≈ 17.6 µM); MIC (Staphylococcus aureus [29]): > 125 µg/mL; MIC (Listeria monocytogenes): > 125 µg/mL; MIC (Staphylococcus aureus [30]): 7.8 µg/mL (≈ 35.2 µM); MIC (Staphylococcus aureus [31]): 7.8 µg/mL (≈ 35.2 µM); MIC (Staphylococcus aureus [32]): 3.9 µg/mL (≈ 17.6 µM)
